Data published in ChEMBL document CHEMBL1140722, “Inhibition of adenosine deaminase by analogues of adenosine and inosine, incorporating a common heterocyclic base, 4(7)-amino-6(5)H-imidazo[4,5-d]pyridazin-7(4)one” (J Med Chem, 2008).
pIC50, pKi: −log10 of the molar value. Values belong to the compound of their own block, whether it stands above or below them.

Experiments:
Adenosine deaminase = target: T1, Adenosine deaminase (Bos taurus, UniProt P56658); experiment: Inhibition of calf intestine adenosine deaminase
T1 sequence (P56658 whole entry): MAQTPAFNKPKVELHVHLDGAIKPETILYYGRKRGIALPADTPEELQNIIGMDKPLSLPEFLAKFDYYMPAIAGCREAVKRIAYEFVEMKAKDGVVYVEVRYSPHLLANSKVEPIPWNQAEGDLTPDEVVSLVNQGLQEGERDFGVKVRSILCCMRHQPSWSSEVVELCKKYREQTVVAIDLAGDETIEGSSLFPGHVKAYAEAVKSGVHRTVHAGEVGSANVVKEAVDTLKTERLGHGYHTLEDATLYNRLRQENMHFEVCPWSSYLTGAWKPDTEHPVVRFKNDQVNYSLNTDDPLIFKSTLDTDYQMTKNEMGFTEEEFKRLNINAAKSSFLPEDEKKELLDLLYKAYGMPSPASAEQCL
Procedure, shortened: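 Calf intestine ADA, 2 × 10-3 unit per assay, at 25 °C and pH 7.4. Adenosine hydrolysis to inosine followed as change in optical density per unit time at 265 nm. Seven adenosine concentrations from 30 to 60 µM were run at each inhibitor level of 5 or 15 µM. Ki derived from Lineweaver–Burk plots (1/V vs 1/S).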

[1] = Cytotoxicity against human MCF10A cells after 5 days by MTT assay; assay type: cell-based; conditions: MCF-10A, 120 h
Procedure, shortened: (§1)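 Cells seeded at 2000/well in complete RPMI1640 and left to attach overnight at 37 °C in 5% CO2. Drug added from 20 mM DMSO stocks, final 0.0001–100 µM, eight replicates each. Exposure was continuous for 5 days, then MTT added and formazan read at 550 nm. IC50 and IC100 taken against vehicle controls and day-0 growth. Three independent experiments.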

MCF7 = experiment: Cytotoxicity against human MCF7 cells after 5 days by MTT assay; assay type: functional, cell-based; conditions: MCF7, 120 h; procedure, shortened: as §1

Compound: Nc1n[nH]c(=O)c2ncn([C@@H]3O[C@H](CO)[C@@H](O)[C@H]3O)c12
pKi (Adenosine deaminase): 4.29
pIC50 [1]: 4.08
pIC50 (MCF7): 4.63

Compound: N/N=C(\N)c1c(C(=O)NN)ncn1[C@@H]1O[C@H](CO)[C@@H](O)[C@H]1O
pKi (Adenosine deaminase): 4.58

Compound: Nc1n[nH]c(=O)c2ncn([C@H]3C[C@H](O)[C@@H](CO)O3)c12
pKi (Adenosine deaminase): 4.28
pIC50 [1]: < 4.00
pIC50 (MCF7): 4.01

Now those with a higher pKi (Adenosine deaminase), led by results:

pKi (Adenosine deaminase): 4.92
Compound: Nc1n[nH]c(=O)c2c1ncn2[C@H]1C[C@H](O)[C@@H](CO)O1
pIC50 [1]: < 4.00
pIC50 (MCF7): < 4.00

pKi (Adenosine deaminase): 4.97
Compound: Nc1n[nH]c(=O)c2c1ncn2[C@@H]1O[C@H](CO)[C@@H](O)[C@H]1O
pIC50 [1]: 4.08
pIC50 (MCF7): 4.56
